Assay results published in ChEMBL document CHEMBL1142686, “CoMFA, synthesis, and pharmacological evaluation of (E)-3-(2-carboxy-2-arylvinyl)-4,6-dichloro-1H-indole-2-carboxylic acids: 3-[2-(3-aminophenyl)-2-carboxyvinyl]-4,6-dichloro-1H-indole-2-carboxylic acid, a potent selective glycine-site NMDA receptor antagonist” (J Med Chem, 2005).
Where “and” joins values, the source holds several entries; their conditions need not be identical. Equal entries are not always repeated.

Key:
Glutamate NMDA receptor [1] = experiment: Antagonist activity of compound against rat N-methyl-D-aspartate glutamate receptor using 11 nM [3H]glycine; type: functional
Rattus norvegicus [2] = species on record: Rattus norvegicus; experiment: In vitro inhibitory concentration against glutamate stimulated accumulation of cyclic GMP in neonatal rat cerebral slices; type: functional
Mus musculus [3] = experiment: In vivo effective dose to protect the mouse (DBA/2J) from audiogenic seizures upon intraperitoneal administration; type: functional; conditions: ip
Rattus norvegicus [4] = experiment: In vivo effective dose to protect rats against maximal electroshock induced seizures upon intravenous administration; type: functional
Procedure, shortened: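 Maximal electroshock seizures in adult male CDF rats, compound iv, vehicle water, saline or 50 mM Tris base at 1 mL/kg.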

Mus musculus [5] = experiment: In vivo effective dose against harmaline induced cGMP elevation in mouse cerebellum upon intravenous administration; type: functional
Mus musculus [6] = experiment: In vivo effective dose of compound to protect mice from quinolinic acid seizures upon intravenous administration; type: functional
Glutamate NMDA receptor [7] = experiment: In vitro inhibitory concentration against binding of the [3H]glycine to strychnine-insensitive glycine binding sites of rat N-methyl-D-aspartate glutamate receptor; type: protein-complex assay
Glutamate NMDA receptor [8] = experiment: Antagonist activity of compound against rat N-methyl-D-aspartate glutamate receptor using [3H]glycine
Rattus norvegicus [9] = experiment: Reduction of infarct volume in rat with proximal middle cerebral artery occlusion at total dose of 52 mg/kg after 180 min of initiation (duration of effect 6 h); nd=Not determined; type: functional
Rattus norvegicus [10] = experiment: Reduction of infarct volume in rat with distal middle cerebral artery occlusion at total dose of 52 mg/kg after -15 min of initiation (duration of effect 6 h); type: functional
Rattus norvegicus [11] = experiment: Reduction of infarct volume in rat with proximal middle cerebral artery occlusion at total dose of 52 mg/kg after -15 min of initiation (duration of effect 6 h); type: functional
Rattus norvegicus [12] = experiment: Reduction of infarct volume in rat with distal middle cerebral artery occlusion at total dose of 52 mg/kg after 30 min of initiation (duration of effect 6 h); type: functional
Rattus norvegicus [13] = experiment: Reduction of infarct in rat with proximal middle cerebral artery occlusion at total dose of 245 mg/kg after 30 min initiation (duration of effect 6 h); type: functional
[14] = Half life was measured in rat following intravenous administration; type: ADME, organism-based; conditions: in vivo
Rattus norvegicus [15] = experiment: Reduction of infarct in rat with proximal middle cerebral artery occlusion at total dose of 490 mg/kg after 30 min initiation (duration of effect 6 h); type: functional
Rattus norvegicus [16] = experiment: Reduction of infarct volume in rat with distal middle cerebral artery occlusion at total dose of 135 mg/kg after 30 min of initiation (duration of effect 4 h); type: functional
Rattus norvegicus [17] = experiment: Reduction of infarct in rat with proximal middle cerebral artery occlusion at total dose of 245 mg/kg after 120 min initiation (duration of effect 6 h); type: functional
Rattus norvegicus [18] = experiment: Reduction of infarct in rat with proximal middle cerebral artery occlusion at total dose of 245 mg/kg after 360 min initiation (duration of effect 6 h); type: functional
Rattus norvegicus [19] = experiment: Reduction of infarct in rat with proximal middle cerebral artery occlusion at total dose of 16 mg/kg after 30 min initiation (duration of effect 6 h); type: functional
Rattus norvegicus [20] = experiment: Reduction of infarct in rat with proximal middle cerebral artery occlusion at total dose of 245 mg/kg after 180 min initiation (duration of effect 6 h); type: functional
Rattus norvegicus [21] = experiment: Reduction of infarct in rat with proximal middle cerebral artery occlusion at total dose of 123 mg/kg after 30 min initiation (duration of effect 6 h); type: functional
Rattus norvegicus [22] = experiment: Reduction of infarct in rat with proximal middle cerebral artery occlusion at total dose of 62 mg/kg after 30 min initiation (duration of effect 6 h); type: functional
Rattus norvegicus [23] = experiment: Reduction of infarct volume in rat with distal middle cerebral artery occlusion at total dose of 490 mg/kg after -15 min of initiation (duration of effect 6 h); type: functional
Rattus norvegicus [24] = experiment: Reduction of infarct in rat with proximal middle cerebral artery occlusion at total dose of 31.5 mg/kg after 30 min initiation (duration of effect 6 h); type: functional
Rattus norvegicus [25] = experiment: Reduction of infarct volume in rat with distal middle cerebral artery occlusion at total dose of 126 mg/kg after -15 min of initiation (duration of effect 6 h); type: functional
Rattus norvegicus [26] = experiment: Reduction of infarct volume in rat with distal middle cerebral artery occlusion at total dose of 245 mg/kg after -15 min of initiation (duration of effect 6 h); type: functional
Rattus norvegicus [27] = experiment: Reduction of infarct in rat with proximal middle cerebral artery occlusion at total dose of 245 mg/kg after 480 min initiation (duration of effect 6 h); type: functional
Rattus norvegicus [28] = experiment: Reduction of infarct in rat with proximal middle cerebral artery occlusion at total dose of 490 mg/kg after -15 min initiation (duration of effect 6 h); type: functional

## O=C(NCCc1ccccc1)/C(=C/c1c(C(=O)O)[nH]c2cc(Cl)cc(Cl)c12)c1ccccc1
Glutamate NMDA receptor [1]
  IC50: 224 nM

## COC(=O)Nc1cccc(/C(=C\c2c(C(=O)O)[nH]c3cc(Cl)cc(Cl)c23)C(=O)O)c1
Glutamate NMDA receptor [1]
  IC50: 114 nM
Rattus norvegicus [2]
  IC50: 840 nM
Mus musculus [3]
  ED50: 8.5 mg/kg
Rattus norvegicus [4]
  ED50: > 128 mg/kg
Mus musculus [5]
  ED50: > 64 mg/kg
Mus musculus [6]
  ED50: > 64 mg/kg
Glutamate NMDA receptor [7]
  IC50: 114 nM

## O=C(O)/C(=C/c1c(C(=O)O)[nH]c2cc(Cl)cc(Cl)c12)c1ccccc1
Rattus norvegicus [2]
  IC50: 282 nM
Glutamate NMDA receptor [8]
  IC50: 11 nM
Mus musculus [3]
  ED50: 12.2 mg/kg
Rattus norvegicus [4]
  ED50: 29 mg/kg
Mus musculus [5]
  ED50: 59 mg/kg
Mus musculus [6]
  ED50: 37 mg/kg
Glutamate NMDA receptor [7]
  IC50: 10.9 nM

## O=C(O)/C(=C/c1c(C(=O)O)[nH]c2cc(Cl)cc(Cl)c12)c1ccc(Cl)cc1
Glutamate NMDA receptor [1]
  IC50: 65 nM

## O=C(O)/C(=C/c1c(C(=O)O)[nH]c2cc(Cl)cc(Cl)c12)c1ccc(F)cc1
Glutamate NMDA receptor [1]
  IC50: 35.5 nM

## O=C(O)/C(=C/c1c(C(=O)O)[nH]c2cc(Cl)cc(Cl)c12)c1ccco1
Glutamate NMDA receptor [1]
  IC50: 22 nM

## N#C/C(=C/c1c(C(=O)O)[nH]c2cc(Cl)cc(Cl)c12)c1ccc(N)cc1
Glutamate NMDA receptor [1]
  IC50: 4660 nM

## O=C(O)/C(=C/c1c(C(=O)O)[nH]c2cc(Cl)cc(Cl)c12)c1cccnc1
Glutamate NMDA receptor [1]
  IC50: 126 nM

## O=C(/C=C/c1c(C(=O)[O-])[nH]c2cc(Cl)cc(Cl)c12)Nc1ccccc1.[Na+] [GAVESTINEL SODIUM]
Rattus norvegicus [2]
  IC50: 262 nM
Mus musculus [3]
  ED50: > 25 mg/kg
Rattus norvegicus [4]
  ED50: > 32 mg/kg
Mus musculus [6]
  ED50: > 64 mg/kg
Glutamate NMDA receptor [7]
  IC50: 15.2 nM

## O=C(O)/C(=C/c1c(C(=O)O)[nH]c2cc(Cl)cc(Cl)c12)c1ccc(Br)cc1
Glutamate NMDA receptor [1]
  IC50: 29 nM

## O=c1[nH]c2cc(Cl)c(Cl)c([N+](=O)[O-])c2[nH]c1=O [LICOSTINEL]
Rattus norvegicus [9]
  Reduction: 28%
Rattus norvegicus [2]
  IC50: 183 nM
Mus musculus [3]
  ED50: 3.7 mg/kg
Rattus norvegicus [4]
  ED50: 46.3 mg/kg
Mus musculus [5]
  ED50: 3.5 mg/kg
Mus musculus [6]
  ED50: 14.7 mg/kg
Glutamate NMDA receptor [7]
  IC50: 20 nM
Rattus norvegicus [10]
  Reduction: 18%
Rattus norvegicus [11]
  Reduction: 50%
Rattus norvegicus [12]
  Reduction: 33% and 24%

## O=C(O)/C(=C/c1c(C(=O)O)[nH]c2cc(Cl)cc(Cl)c12)c1ccc(Cl)cc1Cl
Glutamate NMDA receptor [1]
  IC50: 116 nM

## Nc1cccc(/C(=C\c2c(C(=O)O)[nH]c3cc(Cl)cc(Cl)c23)C(=O)O)c1
Rattus norvegicus [13]
  Reduction: 68% and 57% and 76% and 71%
[14]
  half-life: > 1 h
Rattus norvegicus [2]
  IC50: 364 nM
Rattus norvegicus [15]
  Reduction: 77%
Rattus norvegicus [16]
  Reduction: 28%
Rattus norvegicus [17]
  Reduction: 50%
Mus musculus [3]
  ED50: 10.8 mg/kg
Rattus norvegicus [18]
  Reduction: 58% and 59%
Rattus norvegicus [4]
  ED50: 30.6 mg/kg
Rattus norvegicus [19]
  Reduction: 12%
Mus musculus [5]
  ED50: 15 mg/kg
Mus musculus [6]
  ED50: 14.9 mg/kg
Rattus norvegicus [20]
  Reduction: 41%
Rattus norvegicus [21]
  Reduction: 49%
Rattus norvegicus [22]
  Reduction: 48%
Rattus norvegicus [23]
  Reduction: 32%
Rattus norvegicus [24]
  Reduction: 40%
Glutamate NMDA receptor [7]
  IC50: 24.3 nM
Rattus norvegicus [25]
  Reduction: 0%
Rattus norvegicus [26]
  Reduction: 13%
Rattus norvegicus [27]
  Reduction: 13%
Rattus norvegicus [28]
  Reduction: 73%

## CS(=O)(=O)Nc1ccc(/C(=C\c2c(C(=O)O)[nH]c3cc(Cl)cc(Cl)c23)C(=O)O)cc1
Glutamate NMDA receptor [1]
  IC50: 167 nM

## COc1ccc(/C(=C\c2c(C(=O)O)[nH]c3cc(Cl)cc(Cl)c23)C(=O)O)cc1
Glutamate NMDA receptor [1]
  IC50: 136 nM

## O=C(O)/C(=C/c1c(C(=O)O)[nH]c2cc(Cl)cc(Cl)c12)c1ccc(C(F)(F)F)cc1
Glutamate NMDA receptor [1]
  IC50: 89 nM

## O=C(O)/C(=C/c1c(C(=O)O)[nH]c2cc(Cl)cc(Cl)c12)c1ccncc1
Glutamate NMDA receptor [1]
  IC50: 151 nM

## O=C(O)/C(=C/c1c(C(=O)O)[nH]c2cc(Cl)cc(Cl)c12)c1cccc2ccccc12
Glutamate NMDA receptor [1]
  IC50: 145 nM

## O=C(O)/C(=C/c1c(C(=O)O)[nH]c2cc(Cl)cc(Cl)c12)c1ccccc1Cl
Glutamate NMDA receptor [1]
  IC50: 212 nM
